Experiments:
[1] = molecular target: human 20S proteasome trypsin-like (T-L, β2) site (Homo sapiens, UniProt P49720+Q99436); experiment: Fluorogenic assay for 20S human proteasome inhibition, trypsin-like site; type: biochemical
[2] = molecular target: human FAS-TE (Homo sapiens, UniProt P49327); experiment: Fluorogenic assay for human FAS-TE inhibition; type: biochemical; conditions: for reduction (drop) of FAS-TE activity: compared to 21
[3] = molecular target: ChT-L (proteasome beta-5, PSB-5) (Homo sapiens, UniProt P20618+P28074); experiment: Activity-based in situ competitive labelling against ABPP probe 28, ChT-L; type: cell-based; conditions: MCF-7 cells, 30 min preincubation with inhibitor, then 10 µM probe 28 for 30 min
[4] = molecular target: human 20S proteasome caspase-like (C-L, β1) site (Homo sapiens, UniProt P28072+Q99436); experiment: Fluorogenic assay for 20S human proteasome inhibition, caspase-like site; type: biochemical
[5] = molecular target: FAS (Homo sapiens, UniProt P49327); experiment: Activity-based in situ competitive labelling against ABPP probe 28, FAS band; type: cell-based; conditions: MCF-7 cells, 30 min preincubation with inhibitor, then 10 µM probe 28 for 30 min
Summary of the method: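 Cells at 80–90% confluency were washed and given serum-free medium with test compound (10–100 µM; 1, 2.5, 5, 10-fold excess over probe) or DMSO, 30 min at 37 °C, 5% CO2. Alkyne probe was added (10 µM final) for 30 min. Soluble lysate (1% NP-40/1% deoxycholate, ~1.0 mg/mL) was clicked to TAMRA-N3 (100 µM; 1 mM CuSO4, 1 mM TCEP, 100 µM TBTA) for 1–1.5 h, RT, dark. Read-out: 10% SDS-PAGE, in-gel fluorescence.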

[6] = molecular target: human 20S proteasome chymotrypsin-like (ChT-L, β5) site (Homo sapiens, UniProt P20618+P28074); experiment: Fluorogenic assay for 20S human proteasome inhibition, chymotrypsin-like site; type: biochemical; conditions: compared to the diastereomeric β-lactone 21

Chain of human FAS-TE (P49327 2207-2511 limits assumed): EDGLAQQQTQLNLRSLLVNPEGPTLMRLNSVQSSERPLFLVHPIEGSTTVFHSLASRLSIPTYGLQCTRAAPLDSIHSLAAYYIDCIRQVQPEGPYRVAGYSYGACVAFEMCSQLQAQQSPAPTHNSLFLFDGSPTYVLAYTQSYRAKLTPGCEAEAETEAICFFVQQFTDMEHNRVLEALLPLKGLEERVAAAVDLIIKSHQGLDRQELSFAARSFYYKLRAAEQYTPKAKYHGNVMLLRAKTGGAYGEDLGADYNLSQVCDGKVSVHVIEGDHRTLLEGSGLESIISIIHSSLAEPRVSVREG
Chain of FAS (P49327 whole entry): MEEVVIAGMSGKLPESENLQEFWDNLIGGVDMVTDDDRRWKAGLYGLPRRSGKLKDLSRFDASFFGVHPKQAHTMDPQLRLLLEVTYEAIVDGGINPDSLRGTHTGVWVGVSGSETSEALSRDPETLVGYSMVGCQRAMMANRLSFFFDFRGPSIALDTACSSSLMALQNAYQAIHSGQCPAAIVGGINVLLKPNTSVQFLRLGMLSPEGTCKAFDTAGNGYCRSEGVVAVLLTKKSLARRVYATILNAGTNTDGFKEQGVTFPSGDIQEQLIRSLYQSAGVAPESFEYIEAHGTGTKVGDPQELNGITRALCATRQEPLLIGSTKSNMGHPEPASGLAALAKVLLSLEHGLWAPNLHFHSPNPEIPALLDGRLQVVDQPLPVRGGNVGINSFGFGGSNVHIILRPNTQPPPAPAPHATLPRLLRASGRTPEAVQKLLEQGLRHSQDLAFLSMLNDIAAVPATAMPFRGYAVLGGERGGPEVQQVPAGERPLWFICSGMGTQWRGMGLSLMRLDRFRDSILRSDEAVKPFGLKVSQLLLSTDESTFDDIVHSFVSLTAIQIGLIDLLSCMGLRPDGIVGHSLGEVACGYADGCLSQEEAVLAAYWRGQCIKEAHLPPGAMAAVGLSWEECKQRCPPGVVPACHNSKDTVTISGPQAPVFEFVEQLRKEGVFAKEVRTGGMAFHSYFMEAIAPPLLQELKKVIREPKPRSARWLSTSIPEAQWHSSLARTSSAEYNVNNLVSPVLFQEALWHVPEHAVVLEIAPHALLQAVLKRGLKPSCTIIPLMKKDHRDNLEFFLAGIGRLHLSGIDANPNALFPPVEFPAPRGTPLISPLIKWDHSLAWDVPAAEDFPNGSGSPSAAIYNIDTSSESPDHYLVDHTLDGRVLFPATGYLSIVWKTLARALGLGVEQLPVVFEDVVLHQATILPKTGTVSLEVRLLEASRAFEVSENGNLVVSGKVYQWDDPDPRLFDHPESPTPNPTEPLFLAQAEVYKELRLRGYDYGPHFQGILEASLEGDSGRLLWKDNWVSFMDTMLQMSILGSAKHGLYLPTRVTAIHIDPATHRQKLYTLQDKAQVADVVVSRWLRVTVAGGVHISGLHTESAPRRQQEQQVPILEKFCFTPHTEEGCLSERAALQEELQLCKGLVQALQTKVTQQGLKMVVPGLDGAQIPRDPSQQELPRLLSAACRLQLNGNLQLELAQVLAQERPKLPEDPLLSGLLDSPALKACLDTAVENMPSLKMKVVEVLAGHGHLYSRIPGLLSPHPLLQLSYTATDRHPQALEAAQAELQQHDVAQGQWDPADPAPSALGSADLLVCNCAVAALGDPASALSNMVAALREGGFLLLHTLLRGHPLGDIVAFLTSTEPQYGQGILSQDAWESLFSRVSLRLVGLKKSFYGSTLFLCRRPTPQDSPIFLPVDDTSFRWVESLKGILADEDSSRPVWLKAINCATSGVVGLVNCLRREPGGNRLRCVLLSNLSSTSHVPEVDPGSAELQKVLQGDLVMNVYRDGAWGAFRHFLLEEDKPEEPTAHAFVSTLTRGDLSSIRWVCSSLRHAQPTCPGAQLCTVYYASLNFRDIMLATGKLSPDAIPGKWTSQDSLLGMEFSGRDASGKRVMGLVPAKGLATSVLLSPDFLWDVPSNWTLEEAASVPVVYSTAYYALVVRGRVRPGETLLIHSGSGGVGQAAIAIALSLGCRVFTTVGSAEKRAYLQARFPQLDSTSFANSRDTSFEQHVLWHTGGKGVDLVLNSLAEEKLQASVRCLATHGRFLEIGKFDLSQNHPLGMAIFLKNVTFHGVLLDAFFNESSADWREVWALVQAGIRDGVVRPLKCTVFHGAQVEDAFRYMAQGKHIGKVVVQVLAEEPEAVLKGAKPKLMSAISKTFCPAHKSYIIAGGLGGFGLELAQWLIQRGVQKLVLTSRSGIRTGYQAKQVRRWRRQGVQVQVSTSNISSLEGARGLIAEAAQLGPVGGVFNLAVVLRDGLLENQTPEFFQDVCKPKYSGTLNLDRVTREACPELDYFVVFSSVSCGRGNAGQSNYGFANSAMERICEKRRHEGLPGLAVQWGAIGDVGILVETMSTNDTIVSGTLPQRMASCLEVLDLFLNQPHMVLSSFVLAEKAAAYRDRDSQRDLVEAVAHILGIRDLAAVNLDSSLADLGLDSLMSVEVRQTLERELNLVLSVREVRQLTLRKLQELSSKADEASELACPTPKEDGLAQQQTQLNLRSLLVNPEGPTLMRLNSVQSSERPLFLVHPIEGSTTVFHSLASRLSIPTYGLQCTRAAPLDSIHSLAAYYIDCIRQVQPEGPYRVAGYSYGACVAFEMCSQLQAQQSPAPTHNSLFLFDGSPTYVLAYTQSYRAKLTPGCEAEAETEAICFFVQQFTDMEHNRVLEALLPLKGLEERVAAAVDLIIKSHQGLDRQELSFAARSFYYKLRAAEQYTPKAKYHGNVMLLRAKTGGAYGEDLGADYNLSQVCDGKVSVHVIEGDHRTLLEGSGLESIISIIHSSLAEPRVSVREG

IC50 [1] [µM]	IC50 [4] [µM]	SMILES	further results
> 100		CCCCCC[C@@H]1C(=O)O[C@H]1C(=O)NCCCC[C@H](NC(=O)[C@H](C)NC(=O)OCc1ccccc1)C(=O)OCc1ccccc1 [compound 17]	
> 100		CCCCCC[C@@H]1C(=O)O[C@H]1C(=O)NCCCC[C@H](NC(=O)[C@H](C)NC(=O)c1ccc(Br)cc1)C(=O)OCc1ccccc1 [compound 20]	
> 100	> 100	CCCCCC[C@@H]1C(=O)O[C@H]1C(=O)NCCCC[C@H](NC(=O)OCc1ccccc1)C(=O)N[C@@H](C)C(=O)OCc1ccccc1 [compound 21]	excess of inhibitor over probe 28 that resulted in ChT-L signal reduction [3]: 2.5 fold; excess of inhibitor over probe 28 that resulted in FAS signal reduction [5]: 10 fold; potency against FAS-TE compared to orlistat ([2]; ratio of IC50 values, more potent than orlistat): 3 X
> 100	7.93 ± 0.21	CCCCCC[C@@H]1C(=O)O[C@H]1C(=O)NCCCC[C@@H]1NC(=O)N([C@@H](C)C(=O)OCc2ccccc2)C1=O [compound 22]	
> 100	> 100	CCCCCC[C@H]1C(=O)O[C@@H]1C(=O)NCCCC[C@H](NC(=O)OCc1ccccc1)C(=O)N[C@@H](C)C(=O)OCc1ccccc1 [compound 23]	reduction (drop) of FAS-TE activity [2]: ~ 8 fold; reduction of proteasome ChT-L activity [6]: ~ 8 fold

Second part, the compound before the results:

SMILES	IC50 [1] [µM]	IC50 [4] [µM]	further results
CCCCCC[C@@H]1C(=O)O[C@H]1C(=O)NCCCC[C@H](NC(=O)CNC(=O)OCc1ccccc1)C(=O)OCc1ccccc1 [compound 18]	> 100		drop in potency against FAS-TE ([2]; relative to derivative 17): ~ 3 fold
CCCCCC[C@H]1C(=O)O[C@@H]1C(=O)NCCCC[C@H](NC(=O)CNC(=O)OCc1ccccc1)C(=O)OCc1ccccc1 [compound 24]	> 100		
CCCCCC[C@]1(C)C(=O)O[C@H]1C(=O)NCCCC[C@H](NC(=O)[C@H](C)NC(=O)OCc1ccccc1)C(=O)OCc1ccccc1 [compound 25]	> 100		excess of inhibitor over probe 28 that resulted in ChT-L signal reduction [3]: not able to compete effectively; excess of inhibitor over probe 28 that resulted in FAS signal reduction [5]: not able to compete effectively
CCCCCC[C@@]1(C)C(=O)O[C@@H]1C(=O)NCCCC[C@H](NC(=O)[C@H](C)NC(=O)OCc1ccccc1)C(=O)OCc1ccccc1 [compound 26]	> 100		
CCCCCC[C@@]1(C)C(=O)O[C@H]1C(=O)NCCCC[C@H](NC(=O)[C@H](C)NC(=O)OCc1ccccc1)C(=O)OCc1ccccc1 [compound 27]	> 100		
C#Cc1ccc(COC(=O)[C@H](C)NC(=O)[C@H](CCCCNC(=O)[C@@H]2OC(=O)[C@H]2CCCCCC)NC(=O)OCc2ccccc2)cc1 [compound 28]	> 100	> 100	reduction (drop) of FAS-TE activity [2]: ~ 2.5 fold
CCCCCCCCCCC[C@@H](C[C@@H]1OC(=O)[C@H]1CCCCCC)OC(=O)[C@H](CC(C)C)NC=O [orlistat, Tetrahydrolipstatin, reference compound]	> 100	> 100	
